Converted amounts (≈) assume the structure as drawn.
Tests used:
Staphylococcus aureus [1] = assay: Potentiation of cefazolin induced antibacterial activity against methicillin resistant Staphylococcus aureus ATCC BAA-44 assessed as minimum resensitizing concentration after 18 hrs by broth microdilution method; assay type: functional; settings: ATCC BAA-44, 18 h, read-out: MEC
Procedure, shortened: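 Compound titrated in the presence of cefazolin at its CLSI breakpoint (8 μg/mL); MRC is the compound concentration at which no overnight growth occurs, in μg/mL; confirmed in triplicate.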

Staphylococcus aureus [2] = assay: Antibacterial activity against methicillin resistant Staphylococcus aureus ATCC BAA-44 after 18 hrs by broth microdilution method; assay type: functional; settings: ATCC BAA-44, 18 h
Procedure, shortened: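 Compound alone, MIC by standard CLSI broth microdilution; lowest concentration with no growth, reported in μg/mL; confirmed in triplicate.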

HeLa = assay: Cytotoxicity against human HeLa cells assessed as cell growth inhibition measured after 24 hrs by Celltiter Glo luminescent assay; assay type: cell-based; settings: hela, 24 h

`NCCOc1cc(Cl)c2nc(N3CCc4c([nH]c5ccc(Cl)cc45)C3)sc2c1` gave a minimal effective concentration (Staphylococcus aureus [1]) of 4 µg/mL and an MIC (Staphylococcus aureus [2]) of 8 µg/mL (≈ 18.5 µM).
With `CCn1c2c(c3cc(Cl)ccc31)CCN(c1nc3ccc(Cl)cc3s1)C2` the minimal effective concentration (Staphylococcus aureus [1]) was > 64 µg/mL.
In the case of `N=CNCC1CN(c2nc3ccc(Cl)cc3s2)Cc2[nH]c3ccc(Cl)cc3c21` (racemic), the minimal effective concentration (Staphylococcus aureus [1]) is reported as 2 µg/mL, the MIC (Staphylococcus aureus [2]) is reported as 4 µg/mL (≈ 9.29 µM) and the GI50 (HeLa) is reported as 3.8 µg/mL (≈ 8.83 µM).
For `Oc1cc(Cl)c2nc(N3CCc4c([nH]c5ccc(Cl)cc45)C3)sc2c1`, the minimal effective concentration (Staphylococcus aureus [1]) was 8 µg/mL, the MIC (Staphylococcus aureus [2]) was > 32 µg/mL and the GI50 (HeLa) was 5.5 µg/mL (≈ 14.1 µM).
For `OCC1CN(c2nc3ccc(Cl)cc3s2)Cc2[nH]c3ccc(Cl)cc3c21` (racemic), the minimal effective concentration (Staphylococcus aureus [1]) was 2 µg/mL and the GI50 (HeLa) was 10.8 µg/mL (≈ 26.7 µM).
`Cl.NCC(=O)Nc1cc(Cl)c2nc(N3CCc4c([nH]c5ccc(Cl)cc45)C3)sc2c1` was tested, and the minimal effective concentration (Staphylococcus aureus [1]) was 2 µg/mL and the GI50 (HeLa) was 14.8 µg/mL.
In the case of `Fc1ccc2[nH]c3c(c2c1)CCN(c1nc2ccc(Cl)cc2s1)C3`, the minimal effective concentration (Staphylococcus aureus [1]) is reported as > 64 µg/mL.
Work on `NCC1CN(c2nc3ccc(Cl)cc3s2)Cc2[nH]c3ccc(Cl)cc3c21` (racemic) yielded a minimal effective concentration (Staphylococcus aureus [1]) of 1 µg/mL and a GI50 (HeLa) of 1.5 µg/mL (≈ 3.72 µM).
In the case of `Clc1ccc2[nH]c3c(c2c1)CCN(c1nc2cccc(Cl)c2s1)C3`, the minimal effective concentration (Staphylococcus aureus [1]) is reported as 1 µg/mL, the MIC (Staphylococcus aureus [2]) is reported as 4 µg/mL (≈ 10.7 µM) and the GI50 (HeLa) is reported as 6.7 µg/mL (≈ 17.9 µM).
With `Nc1ccc2nc(N3CCc4c([nH]c5ccc(Cl)cc45)C3)sc2c1` the minimal effective concentration (Staphylococcus aureus [1]) was > 64 µg/mL.
`Cn1c(N2CCc3c([nH]c4ccc(Cl)cc34)C2)nc2ccccc21` was tested, and the minimal effective concentration (Staphylococcus aureus [1]) was > 64 µg/mL.
With `Cn1c(N2CCc3c([nH]c4ccc(Cl)cc34)C2)nc2ccc(Cl)cc21` the minimal effective concentration (Staphylococcus aureus [1]) was > 64 µg/mL.
`Clc1ccc2[nH]c3c(c2c1)CCN(c1nc2c(Cl)cc(Br)cc2s1)C3` was tested, and the minimal effective concentration (Staphylococcus aureus [1]) was 8 µg/mL, the MIC (Staphylococcus aureus [2]) was > 32 µg/mL and the GI50 (HeLa) was 22 µg/mL (≈ 48.5 µM).
`CNc1cc(C(F)(F)F)c2nc(N3CCc4c([nH]c5ccc(Cl)cc45)C3)sc2c1` was tested, and the minimal effective concentration (Staphylococcus aureus [1]) was 2 µg/mL, the MIC (Staphylococcus aureus [2]) was > 32 µg/mL and the GI50 (HeLa) was 15.4 µg/mL (≈ 35.2 µM).
For `C[N+](C)(C)CC1CN(c2nc3ccc(Cl)cc3s2)Cc2[nH]c3ccc(Cl)cc3c21.[I-]` (racemic), the minimal effective concentration (Staphylococcus aureus [1]) was 4 µg/mL, the MIC (Staphylococcus aureus [2]) was 8 µg/mL and the GI50 (HeLa) was 18 µg/mL.
In the case of `COc1ccc2[nH]c3c(c2c1)CCN(c1nc2ccc(Cl)cc2s1)C3`, the minimal effective concentration (Staphylococcus aureus [1]) is reported as > 64 µg/mL.
`Cl.NCCSCC1CN(c2nc3ccc(Cl)cc3s2)Cc2[nH]c3ccc(Cl)cc3c21` (racemic) gave a minimal effective concentration (Staphylococcus aureus [1]) of 1 µg/mL and a GI50 (HeLa) of 3.8 µg/mL.
With `COc1cc(Cl)c2nc(N3CCc4c([nH]c5ccc(Cl)cc45)C3)sc2c1` the minimal effective concentration (Staphylococcus aureus [1]) was > 32 µg/mL.
For `CCOC(=O)C1c2[nH]c3ccc(Cl)cc3c2CCN1c1nc2ccc(Cl)cc2s1` (stereo not drawn), the minimal effective concentration (Staphylococcus aureus [1]) was > 64 µg/mL.
Compound `COCOCC1CN(c2nc3ccc(Cl)cc3s2)Cc2[nH]c3ccc(Cl)cc3c21` (racemic) has a minimal effective concentration (Staphylococcus aureus [1]) of 2 µg/mL and a GI50 (HeLa) of 7 µg/mL (≈ 15.6 µM).
With `Clc1ccc2nc(N3CCc4c([nH]c5cccc(Cl)c45)C3)sc2c1` the minimal effective concentration (Staphylococcus aureus [1]) was 16 µg/mL and the MIC (Staphylococcus aureus [2]) was > 16 µg/mL.
`Clc1ccc2[nH]c3c(c2c1)CCN(c1nc2ncccc2s1)C3` was tested, and the minimal effective concentration (Staphylococcus aureus [1]) was > 64 µg/mL.
In the case of `Cn1c(N2CCc3c([nH]c4ccc(Cl)cc34)C2)nc2ccc(C(F)(F)F)cc21`, the minimal effective concentration (Staphylococcus aureus [1]) is reported as > 64 µg/mL.
For `NCCNCC1CN(c2nc3ccc(Cl)cc3s2)Cc2[nH]c3ccc(Cl)cc3c21` (racemic), the minimal effective concentration (Staphylococcus aureus [1]) was 2 µg/mL and the GI50 (HeLa) was 2.4 µg/mL (≈ 5.38 µM).
`Clc1ccc2c3c([nH]c2c1)CN(c1nc2ccc(Cl)cc2s1)CC3` was tested, and the minimal effective concentration (Staphylococcus aureus [1]) was > 64 µg/mL.
`FC(F)(F)c1cnc2nc(N3CCc4c([nH]c5ccc(Cl)cc45)C3)sc2c1` was tested, and the minimal effective concentration (Staphylococcus aureus [1]) was > 64 µg/mL.
For `Clc1ccc2nc(N3CCc4c([nH]c5ccc(Br)cc45)C3)sc2c1`, the minimal effective concentration (Staphylococcus aureus [1]) was 1 µg/mL and the MIC (Staphylococcus aureus [2]) was 4 µg/mL (≈ 9.55 µM).
`CCOC(=O)c1ccc2nc(N3CCc4c([nH]c5ccc(Cl)cc45)C3)sc2c1` was tested, and the minimal effective concentration (Staphylococcus aureus [1]) was > 64 µg/mL.
`Clc1ccc2nc(N3CCc4c([nH]c5c(Cl)cccc45)C3)sc2c1` was tested, and the minimal effective concentration (Staphylococcus aureus [1]) was 16 µg/mL and the MIC (Staphylococcus aureus [2]) was > 16 µg/mL.
In the case of `Cl.NCCNc1cc(C(F)(F)F)c2nc(N3CCc4c([nH]c5ccc(Cl)cc45)C3)sc2c1`, the minimal effective concentration (Staphylococcus aureus [1]) is reported as 1 µg/mL and the GI50 (HeLa) is reported as 7.4 µg/mL.
